Test results reported in ChEMBL document CHEMBL1124436, “Benzofurans as mechanism-based inhibitors of dopamine beta-hydroxylase” (J Med Chem, 1989).

Experiments:
[1] = biological target: T1, Dopamine beta-hydroxylase (Bos taurus) (UniProt P15101); test: Inactivation constant of compound was determined by using bovine dopamine beta-hydroxylase
T1 sequence (whole entry): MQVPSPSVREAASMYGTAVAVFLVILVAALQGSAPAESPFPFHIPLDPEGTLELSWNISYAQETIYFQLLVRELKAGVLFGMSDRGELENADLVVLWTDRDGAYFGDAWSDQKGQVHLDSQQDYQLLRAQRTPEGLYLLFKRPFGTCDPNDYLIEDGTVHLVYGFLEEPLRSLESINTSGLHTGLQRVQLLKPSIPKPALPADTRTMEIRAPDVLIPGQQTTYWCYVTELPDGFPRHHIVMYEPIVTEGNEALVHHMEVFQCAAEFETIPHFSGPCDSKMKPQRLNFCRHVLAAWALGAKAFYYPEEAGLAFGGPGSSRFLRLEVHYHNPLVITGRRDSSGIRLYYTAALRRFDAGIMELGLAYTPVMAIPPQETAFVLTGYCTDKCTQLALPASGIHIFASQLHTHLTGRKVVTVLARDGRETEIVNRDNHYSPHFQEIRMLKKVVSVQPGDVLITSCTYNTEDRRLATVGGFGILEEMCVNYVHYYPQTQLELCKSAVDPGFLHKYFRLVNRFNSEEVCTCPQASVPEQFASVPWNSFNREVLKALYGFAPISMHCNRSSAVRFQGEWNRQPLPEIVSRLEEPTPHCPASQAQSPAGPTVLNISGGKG
Summary of the method: (§1)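 Purified bovine DβH (20-40 μg) was preincubated at 25 °C with varied inhibitor in 100 mM Mes/100 mM NaOAc, pH 5.0, with 0-3% DMF, 0.5 mg/mL catalase and 12 mM ascorbate. Timed aliquots went into assay mix at 37 °C, pH 5.5, with 30 mM tyramine and 12 mM ascorbate, and O2 uptake was read. Apparent kinact came from ln(activity) versus time; 1/kinact versus 1/[I] replots gave kinact and Ki.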

[2] = (§2) Partition ratio was determined by quantitating amount of compound consumed after complete inactivation of a known amount of dopamine beta-hydroxylase.
Summary of the method: (§3)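 Bovine DβH (15-20 μg) was fully inactivated at 25 °C with inhibitor in 125 mM Mes/125 mM NaOAc, pH 5.5, with 0.5 mg/mL catalase and 12 mM ascorbate. Inhibitor consumed was quantified by C18 HPLC (water-acetonitrile) with UV detection at each inhibitor's maximum. Controls without enzyme were run. Partition ratio is turnover/inactivation.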

[3] = biological target: T2, Dopamine beta-hydroxylase (Bos taurus, UniProt P15101); test: Compound was evaluated for the ability to bind to dopamine beta-hydroxylase of bovine; summary of the method: as §1
T2 sequence (P15101 whole entry): T1 sequence (whole entry)

[4] = Ratio of inactivation constant (Kinact) and inhibitory constant (Ki); summary of the method: as §1
[5] = biological target: T1, Dopamine beta-hydroxylase (Bos taurus); test: as §2; summary of the method: as §3

Row | SMILES | K inact [1] | Partition ratio [2] | Ki [3] | Ratio [4] | Partition ratio [5]
1 | Oc1ccc2ccoc2c1 | 0.23 min⁻¹ | 27 | 40 µM | 5750 | 
2 | C=C(CN)c1ccc(O)cc1 |  |  |  | 1560 | 
3 | Oc1ccc2occc2c1 | 0.23 min⁻¹ | 8 | 1900 µM |  | 
4 | C/C=C/c1ccc(O)cc1 |  |  | > 20000 µM |  | 680

Further lines, results first:

Row | K inact [1] | Partition ratio [2] | Ki [3] | Ratio [4] | Partition ratio [5] | SMILES
5 |  |  |  | 3230 |  | C#CC(CN)c1ccc(O)cc1 (stereo not given)
6 | 0.25 min⁻¹ | 35 | 3200 µM |  |  | Oc1cccc2ccoc12
7 | 0.15 min⁻¹ |  | 5 µM | 30000 |  | NCC=C1SCCS1
8 | 0.025 min⁻¹ | 730 | 700 µM |  |  | C=Cc1ccc(O)cc1 [4-VINYLPHENOL]
